Measurements: ChEMBL document CHEMBL1123442 (J Med Chem, 1986)

Experiments:
poly[d(A-T)] = assay: Binding constant relative to amsacrine (Δlog K) for DNA binding by ethidium bromide displacement; details: Bos taurus
HCT-8 = assay: In vitro for cytotoxicity against human colon tumor cells (HCT-8) in culture; format: functional, cell-based
P388 [1] = assay: In vivo for antitumor activity against P388 leukemia.; format: functional, Mus musculus
Summary of the method: (§1)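 Mice given 10^6 P388 leukemia cells intraperitoneally, then drug intraperitoneally in 0.1 mL 30% v/v ethanol-water on days 1, 5 and 9. D50 (mg/kg per day giving 50% ILS) read from dose-response graph. ILS at optimal dose versus untreated controls. Long-term survival counted at 30 days.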

L1210 = assay: In vitro for cytotoxicity against murine leukemia cells (L1210); format: functional, cell-based; details: Mus musculus
[2] = test system: Lewis lung carcinoma cell line; assay: Evaluated in vivo for antitumor activity against Lewis lung carcinoma; format: functional, Mus musculus
Summary of the method: (§2)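 Mice inoculated intravenously with 10^6 Lewis lung carcinoma cells, then drug intraperitoneally in 0.1 mL 30% v/v ethanol-water on days 5, 9 and 13. D50 (mg/kg per day for 50% ILS) taken from dose-response graph. ILS at optimal dose versus untreated tumor-bearing controls. Survivors counted at 40 days.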

P388 [3] = assay: In vivo for antitumor activity against P388 leukemia; format: functional, Mus musculus
Summary of the method: as §1

[4] = test system: Lewis lung carcinoma cell line; assay: In vivo for antitumor activity against Lewis lung carcinoma; format: functional, Mus musculus
Summary of the method: as §2

[5] = test system: Lewis lung carcinoma cell line; assay: Evaluated in vivo for antitumor activity against Lewis lung carcinoma; g denotes ILS of 50% could not be reached at any dose level; format: functional, organism-based; details: Mus musculus
Summary of the method: as §2

Δlog K (poly[d(A-T)])	Compound	IC50 (HCT-8)	OD (P388 [1])	IC50 (L1210)	D50 [2]	D50 (P388 [3])	ILSmax (P388 [3])	ILSmax [4]	OD [4]	D50 [5]
-0.08	COc1cc(NS(C)(=O)=O)ccc1Nc1c2ccccc2nc2ccc(Cl)cc12	–	–	–	–	–	–	–	–	–
–	CNc1cc(NS(C)(=O)=O)ccc1Nc1c2ccc(F)cc2nc2c(OC)cccc12	370 nM	65 mg/kg	200 nM	45 mg/kg	20 mg/kg	100%	85%	65 mg/kg	–
–	CNc1cc(NS(C)(=O)=O)ccc1Nc1c2ccccc2nc2cc(Cl)ccc12	170 nM	30 mg/kg	24 nM	15 mg/kg	10 mg/kg	149%	98%	20 mg/kg	–
–	CNc1cc(NS(C)(=O)=O)ccc1Nc1c2ccccc2nc2c(C)c(C)ccc12	76 nM	13.3 mg/kg	43 nM	10 mg/kg	7 mg/kg	148%	155%	20 mg/kg	–
-0.08	COc1ccc2[nH]c3ccccc3c(=Nc3ccc(NS(C)(=O)=O)cc3OC)c2c1	–	–	–	–	–	–	–	–	–
–	CNc1cc(NS(C)(=O)=O)ccc1Nc1c2cccc(C)c2nc2c(C)cccc12	190 nM	45 mg/kg	91 nM	25 mg/kg	6 mg/kg	202%	125%	65 mg/kg	–
–	COc1cc(NS(C)(=O)=O)ccc1Nc1c2ccccc2nc2ccccc12 [AMSACRINE]	–	–	–	–	–	–	–	–	ILS of 50% could not be reached
–	CNc1cc(NS(C)(=O)=O)ccc1Nc1c2ccc(Cl)cc2nc2c(C)cccc12	73 nM	13.3 mg/kg	15 nM	8 mg/kg	5 mg/kg	128%	126%	30 mg/kg	–
–	CNC(=O)c1cccc2c(Nc3ccc(NS(C)(=O)=O)cc3NC)c3cccc(C)c3nc12	353 nM	13.3 mg/kg	82 nM	25 mg/kg	6 mg/kg	94%	62%	30 mg/kg	–
6.71	CNc1cc(NS(C)(=O)=O)ccc1Nc1c2ccccc2nc2cc(C)ccc12	59 nM	8.9 mg/kg	19 nM	–	3.5 mg/kg	88%	41%	8.9 mg/kg	ILS of 50% could not be reached
–	CNc1cc(NS(C)(=O)=O)ccc1Nc1c2ccc(C)cc2nc2c(OC)cccc12	70 nM	13.3 mg/kg	65 nM	10 mg/kg	5.5 mg/kg	122%	194%	20 mg/kg	–
0.26	COc1ccc2c(Nc3ccc(NS(C)(=O)=O)cc3OC)c3ccccc3nc2c1	–	–	–	–	–	–	–	–	–
–	CNc1cc(NS(C)(=O)=O)ccc1Nc1c2ccccc2nc2c(Cl)cccc12	740 nM	100 mg/kg	690 nM	80 mg/kg	65 mg/kg	64%	59%	100 mg/kg	–
–	CNc1cc(NS(C)(=O)=O)ccc1Nc1c2ccccc2nc2c(OC)cccc12	140 nM	45 mg/kg	130 nM	19 mg/kg	5 mg/kg	170%	153%	45 mg/kg	–
–	CNC(=O)c1ccc2c(Nc3ccc(NS(C)(=O)=O)cc3NC)c3ccccc3nc2c1	> 104 nM	65 mg/kg	> 1600 nM	–	30 mg/kg	62%	–	–	–
–	CNC(=O)c1cccc2c(Nc3ccc(NS(C)(=O)=O)cc3OC)c3cccc(C)c3nc12 [ASULACRINE]	–	20 mg/kg	–	–	–	–	–	30 mg/kg	–
–	CNc1cc(NS(C)(=O)=O)ccc1Nc1c2ccccc2nc2cc(OC)ccc12	180 nM	8.9 mg/kg	35 nM	15 mg/kg	4.5 mg/kg	132%	75%	20 mg/kg	–
5.89	CNc1cc(NS(C)(=O)=O)ccc1Nc1c2ccccc2nc2ccc(C)cc12	1700 nM	100 mg/kg	550 nM	–	55 mg/kg	8%	200%	100 mg/kg	ILS of 50% could not be reached
6.99	CNc1cc(NS(C)(=O)=O)ccc1Nc1c2ccccc2nc2cc(Br)ccc12	140 nM	66 mg/kg	38 nM	–	5 mg/kg	136%	49%	20 mg/kg	ILS of 50% could not be reached
6.92	CNC(=O)c1cccc2c(Nc3ccc(NS(C)(=O)=O)cc3NC)c3cccc(OC)c3nc12	> 1000 nM	65 mg/kg	320 nM	–	30 mg/kg	148%	34%	65 mg/kg	ILS of 50% could not be reached
0.49	COc1cc(NS(C)(=O)=O)ccc1Nc1c2ccccc2nc2cc(Cl)ccc12	–	–	–	–	–	–	–	–	–

Δlog K (poly[d(A-T)])	Compound	IC50 (HCT-8)	OD (P388 [1])	IC50 (L1210)	D50 [2]	D50 (P388 [3])	ILSmax (P388 [3])	ILSmax [4]	OD [4]	D50 [5]
0.19	COc1cc(NS(C)(=O)=O)ccc1Nc1c2ccccc2nc2c(Cl)cccc12	–	–	–	–	–	–	–	–	–
-0.03	CNC(=O)c1cccc2c(Nc3ccc(NS(C)(=O)=O)cc3OC)c3ccccc3nc12	–	–	–	–	–	–	–	–	–
–	CNc1cc(NS(C)(=O)=O)ccc1Nc1c2ccccc2nc2c(C)cccc12	79 nM	13.3 mg/kg	53 nM	8.9 mg/kg	3 mg/kg	157%	139%	20 mg/kg	–
0.46	COc1cc(NS(C)(=O)=O)ccc1Nc1c2ccccc2nc2c(C)cccc12	–	–	–	–	–	–	–	–	–
–	CNc1cc(NS(C)(=O)=O)ccc1Nc1c2ccc(C)cc2nc2c(C)cccc12	24 nM	5.9 mg/kg	19 nM	4.2 mg/kg	2 mg/kg	92%	93%	5.9 mg/kg	–
0.38	COc1cc(NS(C)(=O)=O)ccc1Nc1c2ccccc2nc2cc(C)ccc12	–	–	–	–	–	–	–	–	–
–	CNc1cc(NS(C)(=O)=O)ccc1Nc1c2ccccc2nc2cc(F)ccc12	460 nM	45 mg/kg	94 nM	20 mg/kg	15 mg/kg	157%	79%	45 mg/kg	–
–	CNc1cc(NS(C)(=O)=O)ccc1Nc1c2ccccc2nc2c(F)cccc12	690 nM	45 mg/kg	400 nM	60 mg/kg	20 mg/kg	152%	55%	65 mg/kg	–
–	CNc1cc(NS(C)(=O)=O)ccc1Nc1c2ccccc2nc2ccccc12	–	13.3 mg/kg	–	–	–	–	–	30 mg/kg	–
0.72	COc1cc(NS(C)(=O)=O)ccc1Nc1c2ccccc2nc2cc(Br)ccc12	–	–	–	–	–	–	–	–	–
–	CNc1cc(NS(C)(=O)=O)ccc1Nc1c2ccc(Cl)cc2nc2c(OC)cccc12	143 nM	65 mg/kg	120 nM	13 mg/kg	20 mg/kg	236%	159%	45 mg/kg	–
–	CNc1cc(NS(C)(=O)=O)ccc1Nc1c2ccc(OC)cc2nc2c(C)cccc12	29 nM	1.8 mg/kg	16 nM	4 mg/kg	0.3 mg/kg	166%	50%	4 mg/kg	–
–	CNc1cc(NS(C)(=O)=O)ccc1Nc1c2ccc(Br)cc2nc2c(OC)cccc12	150 nM	65 mg/kg	41 nM	40 mg/kg	9 mg/kg	174%	111%	65 mg/kg	–
–	CNC(=O)c1cccc2c(Nc3ccc(NS(C)(=O)=O)cc3NC)c3ccccc3nc12	1800 nM	65 mg/kg	56 nM	6.8 mg/kg	30 mg/kg	82%	91%	45 mg/kg	–
–	CNc1cc(NS(C)(=O)=O)ccc1Nc1c2ccc(F)cc2nc2c(C)cccc12	150 nM	45 mg/kg	150 nM	25 mg/kg	6 mg/kg	152%	143%	45 mg/kg	–
0.78	COc1cc(NS(C)(=O)=O)ccc1Nc1c2ccccc2nc2cc(I)ccc12	–	–	–	–	–	–	–	–	–
-0.22	COc1cc(NS(C)(=O)=O)ccc1Nc1c2ccccc2nc2ccc(C)cc12	–	–	–	–	–	–	–	–	–
0.37	COc1cc(NS(C)(=O)=O)ccc1Nc1c2ccccc2nc2c(OC)cccc12	–	–	–	–	–	–	–	–	–
-0.03	COc1cc(NS(C)(=O)=O)ccc1Nc1c2ccccc2nc2cc(F)ccc12	–	–	–	–	–	–	–	–	–
–	CNc1cc(NS(C)(=O)=O)ccc1Nc1c2cccc(OC)c2nc2c(OC)cccc12	160 nM	150 mg/kg	130 nM	30 mg/kg	25 mg/kg	14%	116%	65 mg/kg	–
